Where “and” joins values, the source holds several entries; their conditions need not be identical. Equal entries are not always repeated.
Columns and labels:
[1] = Potency was evaluated on frog rectus abdominis; format: functional, Rectus abdominis muscle
[2] = species on record: Cavia porcellus; assay: Potency was evaluated on guinea pig ileum; format: functional
How it was run: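 Isolated ileum strip in aerated (O₂ with 5% CO₂) Tyrode-type salt solution (glucose 5 mM) at 37 °C. Isotonic contractions recorded at 1 g loading tension. After 30 min equilibration, cumulative concentration-response curves were run without reaching supramaximal concentrations. Potency expressed as equipotent molar ratio versus carbachol. EPMR averages compared by t-test (p < 0.05).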

[3] = Compound was evaluated for the ratio of ED50 of nicotinic agonist (N) and ED50 of muscarinic agonist (M); format: functional
[4] = Equipotent molar ratio (EPMR) between ED50 and ED50 of carbachol calculated through the regression of the angular transformant of the fractional log concentration of agonist; format: functional

| Structure (SMILES) | ED50 [1] | ED50 [2] | Ratio [3] | Ratio [4] |
| --- | --- | --- | --- | --- |
| C[C@H]1O[C@H](CN(C)C)CS1 (racemic) [listing 1 of 2 here] | 1.7e-05 | 2.76e-07 |  |  |
| C[C@@H]1O[C@H](C[N+](C)(C)C)CS1 (racemic) |  |  | 642 |  |
| C[C@H]1O[C@H](CN(C)C)CS1 (racemic) [listing 2 of 2 here] |  |  | 61.6 |  |
| C[C@@H]1O[C@H](C[N+](C)(C)C)CS1 (stereo in doubt; (+)-1) |  |  | 537 |  |
| C[C@H]1O[C@H](CN(C)C)CS1 (stereo in doubt; (+)-10) [listing 1 of 2 here] | 1.84e-05 | 6.13e-07 |  |  |
| C[C@H]1O[C@H](CN(C)C)CS1 (stereo in doubt; (+)-10) [listing 2 of 2 here] |  |  | 30 | 3 and 4.5 |
| C[C@@H]1O[C@H](C[N+](C)(C)C)CS1 (stereo in doubt; (-)-1) |  |  | 64 |  |
| C[C@H]1O[C@H](CN(C)C)CS1 (stereo in doubt; (-)-10) [listing 1 of 2 here] | 1.12e-05 | 4.2e-07 |  |  |
| C[C@H]1O[C@H](CN(C)C)CS1 (stereo in doubt; (-)-10) [listing 2 of 2 here] |  |  | 26.6 | 2 and 2.8 |
| C[N+](C)(C)CCOC(N)=O.[Cl-] [CARBACHOL] | 4.04e-06 | 2.11e-07 | 19.2 | 1 |
| C[C@@H]1O[C@H](C[N+](C)(C)C)C[C@H]1O [MUSCARINE] | >0.0005 | 7.94e-08 | > 6300 |  |

From ChEMBL document CHEMBL1123362, “Resolution, absolute configuration, and cholinergic enantioselectivity of (+)- and (-)-cis-2-methyl-5-[(dimethylamino)methyl]-1,3-oxathiolane methiodide” (1986)
